Source: ChEMBL document CHEMBL1123938, “Synthesis and biological studies of iodinated (127/125I) derivatives of rhodamine 123” (1987)
Several values for one entry are separate records, joined by “and”; a condition that tells them apart may be missing. Identical values can stand only once.

Assays:
Cricetulus griseus = species on record: Cricetulus griseus; assay: Extra cellular concentration of radiolabeled compound was determined in chinese hamster V79 lung fibroblasts; assay type: functional
Method in brief: (§1)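 V79 Chinese hamster lung fibroblasts or human PC3 prostate adenocarcinoma cells, grown at 37 °C in MEM with 15% fetal calf serum. Log-phase cells were trypsinized and suspended at 2 × 10⁵/mL in calcium-free MEM, then preincubated 4 h at 37 °C on a roller. Carrier-free ¹²⁵I-labelled dihydrorhodamine derivative was added and incubated 2 h at 37 °C. Cell radioactivity was measured by microfuge; intracellular concentration was derived from Coulter-measured cell volumes.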

PC-3 = assay: Extra cellular concentration of radiolabeled compound was determined in human prostate PC3 adenocarcinoma cells; assay type: functional, cell-based; method in brief: as §1
[1] = Ratio of pCi/cell cellular uptake to uCi/mL cellular uptake; assay type: functional

Structure (SMILES)	Concentration (Cricetulus griseus) [uCi ml-1]	Concentration (PC-3) [uCi ml-1]	Ratio [1]
COC(=O)c1ccccc1C1c2cc(I)c(N)cc2Oc2cc(N)c(I)cc21	0.97	0.883	–
COC(=O)c1ccccc1C1c2cc(I)c(N)cc2Oc2c1cc(I)c(N)c2I (stereo unspecified)	1.3	1.15	0.152 and 0.348
COC(=O)c1ccccc1C1c2cc(I)c(N)cc2Oc2c1ccc(N)c2I (stereo unspecified)	1.64	1.35	–
COC(=O)c1ccccc1C1c2ccc(N)cc2Oc2cc(N)c(I)cc21 (stereo unspecified)	0.956	0.937	–
COC(=O)c1ccccc1C1c2ccc(N)cc2Oc2c1ccc(N)c2I (stereo unspecified)	1.27	1.2	–
